pIC50: −log10 of the molar value.

Data set [1] concerns A 172. Description: Inhibition of nitric oxide formation in human A172 cells. The format is functional, cell-based. Summed up:
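Human A172 cells were stimulated with cytokines to induce NO formation, with compound present. Nitrite/NO produced was read with Griess reagent and IC50 determined.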

Data set [2] concerns the target Nitric oxide synthase, inducible (Homo sapiens, UniProt P35228). In words: Inhibition of tetracycline-induced iNOS expressed in SF9 cells. In a few lines:
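SF9 cells transfected with iNOS in a tetracycline-inducible system, expression induced by tetracycline. NOS activity was measured as conversion of radiolabeled arginine to radiolabeled citrulline. IC50 was averaged over at least two separate experiments unless noted otherwise.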

Data set [3] in a line: Clearance in rat at 2 mg/kg, iv. The format is ADME, organism-based. Also noted: dose 2 mg/kg, route intravenous. Particulars: in vivo. Summed up: (§1)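 Rat, intravenous dose of 2 mg/kg. Readouts were half-life, clearance, steady-state volume of distribution and AUC to infinity.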
Data set [4] in a line: Metabolic stability in dog liver microsomes after 3 hrs. Particulars: read-out: Stability. It is filed as ADME, Canis lupus familiaris, Microsome. In a few lines:
(§2)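 Compound incubated with rat, dog or human liver microsomes for 3 h. Stability was reported as percent parent remaining.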
For orientation: Liver microsomes are a subcellular fraction often used to study metabolism.

Data set [5] is described as follows: Cmax in rat at 10 mg/kg, po. It is filed as ADME, organism-based. Also noted: dose 10 mg/kg, route oral. Particulars: in vivo. In a few lines: (§3)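 Rat, oral dose of 10 mg/kg. Readouts were Cmax, terminal half-life, AUC to infinity and oral bioavailability (%F).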
Data set [6] in a line: Metabolic stability in human liver microsomes after 3 hrs. The settings on record: read-out: Stability. The format is ADME, Microsome. In a few lines: as §2
A short description of data set [7]: Metabolic stability in rat liver microsomes after 3 hrs. The format is ADME, Microsome. The settings on record: read-out: Stability. In a few lines:
as §2

Data set [8] can be described thus: Volume of distribution at steady state in rat at 2 mg/kg, iv. The format is ADME, organism-based. Also on record: dose 2 mg/kg, route intravenous. Particulars: in vivo, read-out: Vss. Summed up: as §1
A short description of data set [9]: AUC (infinity) in rat at 10 mg/kg, po. It is filed as ADME, organism-based. Also on record: time infinity, dose 10 mg/kg, route oral. The settings on record: plasma. In a few lines: as §3
The subject of data set [10] is Rattus norvegicus. Description: AUC (infinity) in rat at 2 mg/kg, iv. It is filed as ADME, organism-based, Plasma. Also on record: time infinity, dose 2 mg/kg, route intravenous. The settings on record: in vivo. In a few lines:
as §1

Data set [11] is described as follows: Bioavailability in rat at 10 mg/kg, po. The format is ADME, organism-based. The settings on record: in vivo. Summed up: as §3
Data set [12] in a line: Half life in rat at 2 mg/kg, iv. Also on record: dose 2 mg/kg, route intravenous. The format is ADME, organism-based. The settings on record: in vivo. In a few lines: as §1
Data set [13] is described as follows: Half life in rat at 10 mg/kg, po. It is filed as ADME, organism-based. The settings on record: in vivo. Also noted: dose 10 mg/kg, route oral. In a few lines:
as §3

Sequence of Nitric oxide synthase, inducible (P35228 whole entry): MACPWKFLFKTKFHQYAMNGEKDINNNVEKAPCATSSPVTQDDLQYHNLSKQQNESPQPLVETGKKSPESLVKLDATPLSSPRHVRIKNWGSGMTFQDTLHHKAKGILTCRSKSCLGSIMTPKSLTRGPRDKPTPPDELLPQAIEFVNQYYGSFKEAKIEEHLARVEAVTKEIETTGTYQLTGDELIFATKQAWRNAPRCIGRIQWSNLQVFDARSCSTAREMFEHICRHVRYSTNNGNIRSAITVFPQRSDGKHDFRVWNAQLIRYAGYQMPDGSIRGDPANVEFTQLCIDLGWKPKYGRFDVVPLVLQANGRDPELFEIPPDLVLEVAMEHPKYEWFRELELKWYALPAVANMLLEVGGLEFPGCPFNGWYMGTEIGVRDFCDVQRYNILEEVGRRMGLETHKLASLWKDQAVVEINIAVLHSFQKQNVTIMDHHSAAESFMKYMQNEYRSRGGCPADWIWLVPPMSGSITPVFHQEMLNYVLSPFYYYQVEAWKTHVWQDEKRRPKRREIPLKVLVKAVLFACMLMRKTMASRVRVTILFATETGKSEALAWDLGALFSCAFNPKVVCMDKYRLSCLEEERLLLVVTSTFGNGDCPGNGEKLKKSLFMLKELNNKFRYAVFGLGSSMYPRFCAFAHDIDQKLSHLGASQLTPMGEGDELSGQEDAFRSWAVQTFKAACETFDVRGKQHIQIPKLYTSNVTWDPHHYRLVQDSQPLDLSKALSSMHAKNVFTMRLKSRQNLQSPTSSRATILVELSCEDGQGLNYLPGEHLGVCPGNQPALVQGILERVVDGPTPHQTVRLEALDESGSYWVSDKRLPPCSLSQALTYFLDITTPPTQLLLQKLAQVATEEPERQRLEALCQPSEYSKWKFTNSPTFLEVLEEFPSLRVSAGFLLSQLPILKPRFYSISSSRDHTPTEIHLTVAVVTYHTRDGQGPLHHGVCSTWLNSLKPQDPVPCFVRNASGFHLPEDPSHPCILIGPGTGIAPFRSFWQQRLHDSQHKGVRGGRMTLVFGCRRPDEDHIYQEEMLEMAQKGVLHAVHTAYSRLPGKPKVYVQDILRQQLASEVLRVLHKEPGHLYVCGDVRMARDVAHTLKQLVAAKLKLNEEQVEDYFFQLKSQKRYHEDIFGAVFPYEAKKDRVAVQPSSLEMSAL

Turning to `c1cn(-c2ccc(OCCNCc3ccc4c(c3)OCO4)cc2)cn1`, in data set [1], the pIC50 (usually −log10 of the IC50, conventionally taken in molar units) was 6.62.
As to `O=C(O)CN(CCOc1ccc(-n2ccnc2)cc1)Cc1ccc2c(c1)OCO2`, in data set [1], the pIC50 is below 5.00.
The same measure, in the same setting: as for `c1cn(-c2ccc(OCCN(Cc3ccc4c(c3)OCO4)Cc3ccc4c(c3)OCO4)cc2)cn1`, the figure is 5.82; as for `O=C(CN(CCOc1ccc(-n2ccnc2)cc1)Cc1ccc2c(c1)OCO2)NCc1ccc2c(c1)OCO2`, 6.19.
With `c1cn(-c2ccc(OC3CCCN(Cc4ccc5c(c4)OCO5)C3)cc2)cn1` (stereo unspecified), the pIC50 in data set [2] was 6.60; in data set [1] it was 7.24.
`c1cn(-c2ccc(O[C@@H]3CCCN(Cc4ccc5c(c4)OCO5)C3)cc2)cn1` gave a pIC50 in [1] of 5.77.
For the compound `c1cn(-c2ccc(O[C@H]3CCCN(Cc4ccc5c(c4)OCO5)C3)cc2)cn1`, in [3], the clearance (in general, the volume of plasma or blood freed of the substance per unit of time) was determined as 128 mL/min/kg. Further, the results for the remaining at 3 h in data set [4], in [6] and in data set [7] were 89%, 31% and 47%, respectively. Further, in data set [5], the concentration peaked (Cmax) at 800 ng/mL. Moreover, in data set [8], the Vd stood at 21 L/kg. The pIC50 in [2] was 7.14; in data set [1], 8.05. Besides, the AUC(0-inf) (usually the area under the concentration-time curve extrapolated to infinity) in [9] is 2600 ng·h/mL. Also, the AUC (in general, concentration integrated over time) in data set [10] turned out to be 280 ng·h/mL. In addition, the bioavailability (usually the share of a dose that reaches the circulation, judged against a reference dose that is usually intravenous) in data set [11] came to 100%. For the same compound, the half-life (as a rule, the time in which the quantity being followed falls by half) in [12] is 2.2 h; in data set [13], 2.9 h.
Turning to `c1cn(-c2ccc(O[C@H]3CCN(Cc4ccc5c(c4)OCO5)C3)cc2)cn1`, in data set [1], the pIC50 is 5.80.
Consider `c1cn(-c2ccc(NC3CCCN(Cc4ccc5c(c4)OCO5)C3)cc2)cn1` (stereo unspecified), for which the negative-log IC50 (pIC50) in [2] is 6.92; in [1], 8.00.
As to `c1cn(-c2ccc(OC3CCCN(Cc4ccc5c(c4)OCO5)C3)nn2)cn1` (stereo unspecified), the pIC50 is 6.23 in [2] and 7.28 in data set [1].
`c1cn(-c2ccc(OCC3CCCN(Cc4ccc5c(c4)OCO5)C3)cc2)cn1` (stereo unspecified) gave a pIC50 in data set [1] below 5.00.
As for `c1cn(-c2ccc(OCC3CCCCN3Cc3ccc4c(c3)OCO4)cc2)cn1` (stereo unspecified), the figures for the pIC50 in data set [2] and in data set [1] were 5.66 and 7.00, respectively.
`CC1CCCCN1CCCNC(=O)CN(CCOc1ccc(-n2ccnc2)cc1)Cc1ccc2c(c1)OCO2` (stereo unspecified): the negative-log IC50 (pIC50) in data set [1] is 5.80.
Consider `c1cn(-c2ccc(OC3CCN(Cc4ccc5c(c4)OCO5)C3)cc2)cn1` (stereo unspecified), for which, in data set [1], the pIC50 was 5.38.
`c1cn(-c2ccc(O[C@@H]3CCN(Cc4ccc5c(c4)OCO5)C3)cc2)cn1` had a pIC50 in data set [1] below 5.00.
As to `c1cn(-c2ccc(OC3CCCCN(Cc4ccc5c(c4)OCO5)C3)cc2)cn1` (stereo unspecified), the pIC50 in [1] is 7.11.
For `c1cn(-c2ccc(OC[C@H]3CCCN3Cc3ccc4c(c3)OCO4)cc2)cn1`, the results for the pIC50 in data set [2] and in data set [1] were 5.92 and 6.60, respectively.
For `O=C(CN(CCOc1ccc(-n2ccnc2)cc1)Cc1ccc2c(c1)OCO2)NCc1ccc(C(F)(F)F)cc1`, the pIC50 in data set [1] was 5.74.
Regarding `CCOC(=O)CN(CCOc1ccc(-n2ccnc2)cc1)Cc1ccc2c(c1)OCO2`, the pIC50 in data set [1] was 5.92.

The values above are taken from ChEMBL document CHEMBL1147912, “1-(1,3-Benzodioxol-5-ylmethyl)-3-[4-(1H-imidazol-1-yl)phenoxy]-piperidine analogs as potent and selective inhibitors of nitric oxide formation” (Bioorg Med Chem Lett, 2007).
